# Bioassay records (PubChem BioAssay)
# ADAM10 inh = inhibits human ADAM10 | inhibition, % at 7 µM | recombinant ADAM10, EDANS/DABCYL FRET peptide cleavage, 3 h | 370,000 tested, 0.62% active | AID 720582 | O14672;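 active means inhibition above a per-campaign cutoff equal to the mean of compounds falling between control-based bounds plus 3 SD, cut at about 20% in these data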;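 further: 0% = DMSO wells while the 100% control is not disclosed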
# V-ATPase pHluor = regulators of yeast V-ATPase proton transport; response, % at 10 µM; S. cerevisiae, pHLuorin cytosolic pH fluorescence; 350,000 tested, 0.37% active; in the data active means response mostly above about 7.3%, no sharp cut-off; inactive means mostly below about 5.4%; further: actives read high
# ADAM17 inh = inhibits human ADAM17; P78536; recombinant ADAM17, EDANS/DABCYL FRET peptide cleavage; inhibition, % at 6.95 µM; 370,000 tested, 0.83% active; AID 720648;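 active means inhibition above the mean of compounds lying between control limits plus 3 SD, set per campaign, cut at about 8.5% in these data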;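 further: 0% = DMSO-only wells as the low control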
# Target sequence (P78536 215-824 limits assumed): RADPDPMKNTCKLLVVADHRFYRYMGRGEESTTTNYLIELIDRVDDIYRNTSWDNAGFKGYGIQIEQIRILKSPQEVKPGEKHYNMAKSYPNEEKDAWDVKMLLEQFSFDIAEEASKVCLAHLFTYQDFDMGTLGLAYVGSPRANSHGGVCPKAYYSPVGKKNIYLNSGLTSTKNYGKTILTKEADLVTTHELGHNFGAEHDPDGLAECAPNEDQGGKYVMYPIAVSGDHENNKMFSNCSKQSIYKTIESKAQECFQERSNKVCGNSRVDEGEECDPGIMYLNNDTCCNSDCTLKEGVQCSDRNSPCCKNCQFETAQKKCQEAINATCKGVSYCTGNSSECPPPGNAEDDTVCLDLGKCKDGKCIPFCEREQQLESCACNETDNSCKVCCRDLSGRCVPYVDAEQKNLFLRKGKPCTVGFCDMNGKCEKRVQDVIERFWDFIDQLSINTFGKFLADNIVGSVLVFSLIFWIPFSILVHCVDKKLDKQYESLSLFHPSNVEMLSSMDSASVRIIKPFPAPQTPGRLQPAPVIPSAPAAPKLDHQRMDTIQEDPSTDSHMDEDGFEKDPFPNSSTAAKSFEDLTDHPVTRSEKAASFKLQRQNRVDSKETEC
# MPTP block = permeability transition pore inhibition; isolated mouse mitochondria, Ca2+ swelling absorbance, 30 min; 360,000 tested, 1.4% active; AID 602449; inhibition, % at 10 µM;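 active means inhibition of 50% or more, scaled per plate between neutral and stimulator controls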;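 further: 0% = DMSO wells given calcium and 100% = 1 mM EGTA wells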
# aDG glyco up = increases alpha dystroglycan glycosylation | Pro5-aDG cells, alpha-DG glycosylation AlphaScreen (IIH6); 0% Pro5, 100% B10-LARGE cell signal | activation, % at 10 µM | AID 624168 | 360,000 tested, 0.22% active;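 active means activation of at least 8% versus controls, or a plate z-score of at least 8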;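 further: Pro5 are CHO cells carrying HIG-tagged alpha-DG that lacks glycosylation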
# Hep lipid drop = modulators of hepatic lipid droplet formation. AID 1656. AML12 mouse hepatocytes, oleate lipid droplets, BODIPY imaging. 240,000 tested, 0.4% active. inhibition, % at 6.5 µM;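 active means lipid droplet intensity inhibited by at least 50%, with more than 500 cells counted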
#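 Assay system: AML12 mouse liver cells | Compound: 6.5 µM single-point dosing | Schedule: Overnight exposure | Technique: Fluorescence imaging, 20x objective, two fields per well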
# ADAM10 ctr = counter-screen for ADAM17 exosite inhibitors: inhibitors of human ADAM10. recombinant ADAM10, EDANS/DABCYL FRET peptide cleavage, 3 h. 2,900 tested, 47% active. shares compounds with ADAM17 inh. inhibition, % at 6.95 µM;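 active means mean inhibition over the triplicate runs exceeds the activity threshold set in the earlier primary screen, cut at about 20% in these data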;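 further: 0% = DMSO wells and 100% = marimastat wells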
# ADAM17 confirm = human ADAM17 inhibition, confirmation | shares compounds with ADAM17 inh | recombinant ADAM17, EDANS/DABCYL QFRET peptide cleavage | inhibition, % at 6.95 µM | 2,900 tested, 65% active | AID 743257;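 active means mean inhibition across replicates above the hit cutoff set in the primary screen, cut at about 8.5% in these data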;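 further: 0% = DMSO wells and 100% = marimastat wells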
# Numbers without * were called inactive; i = inactive; · = not tested or not shown. A selection: hits, their analogues and other compounds. The true share with any hit is near 3.1%.
SMILES,ADAM10 inh,V-ATPase pHluor,ADAM17 inh,MPTP block,aDG glyco up,Hep lipid drop,ADAM10 ctr,ADAM17 confirm
CCCCN1C(=O)C(O)=C(C(C)=O)C1c1ccc(OC)cc1OC (stereo unspecified),8,-1,10*,0,0,·,0,1
COC(=O)[C@@]1(Cc2ccc(F)cc2)[C@H]2c3cc(C(=O)N(C)C)n(Cc4ccccc4)c3C[C@H]2CN1C(=O)c1ccccc1,5,·,9.4*,·,·,·,-7,0
CC1C(=O)N(Cc2cn(CCC3OCCO3)nn2)CCS(=O)(=O)N1Cc1ccc(-c2ccc(F)cc2)cc1 (stereo unspecified),-8,-1,10*,2,0,·,4,2
COc1ccc(Cl)cc1NC(=O)CN(C)C(=O)CSc1ccc2c(c1)OCCO2,5,0,8.9*,0,0,·,25*,15*
O=C(Cn1cnc2c(oc3ccccc32)c1=O)N1CCCc2ccccc21,-2,-3,-1,0,0,10,·,·
CC(C)NC(=O)Cn1c(-c2cncs2)nc2ccccc21,-3,·,-1,·,·,·,·,·
CCOc1ccc(C(=O)Nc2cccc(NC(=O)c3cccs3)c2)cc1[N+](=O)[O-],6,0,3,10,0,-2,·,·
COc1ccc(N/N=C(\C#N)C(=N)N2CCOCC2)cc1,7,-1,8.8*,-2,0,-5,13,6
COc1ccc(C2Nc3ccccc3C(=O)N2Cc2ccccc2)cc1COc1ccc(NC(C)=O)cc1 (stereo unspecified),i,·,-235,·,·,·,·,·
CC(C)C[C@H](NC1(C(=O)NCCc2c[nH]c3ccccc23)CCC1)C(=O)NCCCc1ccccc1,6,·,8.8*,·,·,·,11,6
CN1C2=N[C@H](c3ccccc3Br)CC(=O)N2/C(=C\c2ccccc2)[C@@H]1c1ccccc1,10,·,3,·,·,·,·,·
CCOC(=O)NC1(Nc2cccc(Cl)c2)Oc2ccccc2O1,14,0,0,1,1,14,·,·
COc1ccc(C(=O)NC(=S)N2CCCC2)cc1,-3,-2,-4,0,0,1,·,·
COc1ccc(C2Nc3ccccc3C(=O)N2Cc2ccco2)cc1COc1c(C)cc(NC(C)=O)cc1C (stereo unspecified),i,·,-246,·,·,·,·,·
Cc1ccccc1CN1CCCCC(NC(=O)c2ccc3ccccc3c2)C1=O (stereo unspecified),5,·,22*,·,·,·,7,8
CN1CCCN(C(=O)CN2C(=O)CC(C)(C)S(=O)(=O)c3ccccc32)CC1,-13,·,1,·,·,·,·,·
CC1Oc2ccccc2C=C1/C=N/NC(=O)c1ccccc1 (stereo unspecified),-326,-1,-103,9,0,20,·,·
COc1ccc(NS(=O)(=O)c2ccc(N3CCOCC3)c(NC(=O)c3ccco3)c2)cc1,-2,2,-4,3,0,-21,·,·
Cc1cccc(C)c1NC(=O)CNc1ccccc1,17,-1,11*,2,0,9,3,3
Cc1ccc(S(=O)(=O)N2C[C@@H](C)[C@]3(C2)[C@H](O)[C@H](OC(=O)NCc2ccco2)C[C@H]2C(=O)N(c4ccccc4)C(=O)[C@H]23)cc1,-17,-3,3,-1,0,·,·,·
CCCOc1ccc(-c2nc(CSCC(=O)NC3CC3)c(C)o2)cc1,-4,·,-1,·,·,·,·,·
O=C(OCc1ccc(CSc2nnc(-c3cccc4ccccc34)o2)cc1)c1ccc(F)cc1,1,·,0,·,·,·,·,·
